Results from ChEMBL document CHEMBL1125273, “Synthesis and biological evaluation of quinocarcin derivatives: thioalkyl-substituted quinones and hydroquinones” (J Med Chem, 1991).
In brackets after ≈: the same amount, converted by molar mass.

What was measured:
[1] = Antitumor activity in vivo in CD2F1 mice measured in terms of percent increase in lifespan calculated at a dose of 1.56 mg/kg intraperitoneally on days 1-5.; type: functional; settings: Mus musculus, ip, route intraperitoneal
How it was run: (§1)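 P388 lymphocytic leukemia cells (1×10^6) were implanted ip into CD2F1 mice (about 22 g), five mice per group. Drug was given ip from the day after implantation, either once (day 1) or daily on days 1–5. ILS = (T/C − 1) × 100, where T and C are the median survival times of treated and control mice.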

[2] = Antitumor activity in vivo in CD2F1 mice measured in terms of percent increase in lifespan calculated at a dose of 6.25 mg/kg intraperitoneally on day one.; type: functional; settings: Mus musculus, ip, route intraperitoneal; how it was run: as §1
HeLa = test: In vitro concentration required to inhibit the growth of HeLa S3 cells by 50%; type: functional, cell-based; settings: Homo sapiens
How it was run: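 HeLa S3 cells (5 × 10⁴) seeded in Eagle's MEM with 10% FBS and 0.06 mg/mL kanamycin; graded drug concentrations, diluted in growth medium, added 24 h after seeding. Incubated 72 h at 37 °C, humidified 5% CO₂. Monolayers then washed, detached with 0.05% trypsin/0.02% EDTA and counted electronically; IC50 taken as concentration giving 50% growth inhibition.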

[3] = Ratio of the ILS tested compound/quinocarcin was determined in CD2F1 mice on days 1-5.; type: functional, Mus musculus
How it was run: (§2)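 CD2F1 mice (5 per group) received 10^6 P388 cells ip. Drug was given ip on day 1 or on days 1–5. ILS was taken as (T/C − 1) × 100 from median survival times, and each compound's ILS was divided by the ILS of quinocarcin.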

[4] = Ratio of the ILS tested compound/quinocarcin was determined for day one in CD2F1 mice.; type: functional, Mus musculus; how it was run: as §2
[5] = Antitumor activity in vivo in CD2F1 mice measured in terms of percent increase in lifespan calculated at a dose of 12.5 mg/kg intraperitoneally on day one.; type: functional; settings: Mus musculus, ip, route intraperitoneal; how it was run: as §1
[6] = Antitumor activity in vivo in CD2F1 mice measured in terms of percent increase in lifespan calculated at a dose of 6.25 mg/kg intraperitoneally on days 1-5.; type: functional; settings: Mus musculus, ip, route intraperitoneal; how it was run: as §1
[7] = Antitumor activity in vivo in CD2F1 mice measured in terms of percent increase in lifespan calculated at a dose of 50 mg/kg intraperitoneally on day one.; type: functional; settings: Mus musculus, ip, route intraperitoneal; how it was run: as §1
Homo sapiens [8] = test: Ratio of ILS tested compound/quinocarcin against human mammary carcinoma MX-1 cell line implanted subcutaneously in mice and the compound administered intravenously at a dose of 4.41 mg/kg on days 1-5.; type: functional; settings: route intravenous
CCRF S-180 = test: Ratio of ILS tested compound/quinocarcin against murine sarcoma S-180 tumor cell line implanted subcutaneously in mice and the compound administered intravenously at a dose of 6.25 mg/kg on days 1-5.; type: functional, Mus musculus; settings: route intravenous
[9] = Antitumor activity in vivo in CD2F1 mice measured in terms of percent increase in lifespan calculated at a dose of 3.13 mg/kg intraperitoneally on days 1-5.; type: functional; settings: Mus musculus, ip, route intraperitoneal; how it was run: as §1
Homo sapiens [10] = test: Ratio of ILS tested compound/quinocarcin against human mammary carcinoma MX-1 cell line implanted subcutaneously in mice and the compound administered intravenously at a dose of 12.7 mg/kg on days 1-5.c means number of cured mice.; type: functional; settings: route intravenous
[11] = Antitumor activity in vivo in CD2F1 mice measured in terms of percent increase in lifespan calculated at a dose of 12.5 mg/kg intraperitoneally on days 1-5.; type: functional; settings: Mus musculus, ip, route intraperitoneal; how it was run: as §1
[12] = Antitumor activity in vivo in CD2F1 mice measured in terms of percent increase in lifespan calculated at a dose of 25 mg/kg intraperitoneally on day one.; type: functional; settings: Mus musculus, ip, route intraperitoneal; how it was run: as §1

SMILES	ILS at 6.25 mg/kg [2]	IC50 (HeLa)	R [3]	R [4]	ILS at 12.5 mg/kg [5]	ILS at 6.25 mg/kg [6]	further results
COC1=C(SC(C)C)C(=O)C2=C(C[C@H]3[C@H]4[C@H](C(=O)O)C[C@@H](C5OC[C@@H]2N53)N4C)C1=O (stereo partly drawn)	30%	2.37 µg/mL (≈ 5.45 µM)	0.63	1.25	–	–	ILS at 1.56 mg/kg [1]: 51%
CN1[C@@H]2[C@H](C(=O)O)C[C@H]1C(C#N)N1[C@@H](CO)c3c(O)ccc(O)c3C[C@@H]21 (stereo partly drawn)	–	6.1 µg/mL (≈ 17 µM)	–	–	23%	23%	–
COc1c2c(c(OC)c(SC(C)C)c1SC(C)C)[C@H](CO)N1C(C#N)[C@@H]3C[C@@H](C(=O)O)[C@H]([C@@H]1C2)N3C (stereo partly drawn)	–	0.17 µg/mL (≈ 0.317 µM)	–	–	–	–	ILS at 50 mg/kg [7]: 7%
CCSc1c(O)c2c(c(O)c1SCC)[C@H](CO)N1C(C#N)[C@@H]3C[C@@H](C(=O)O)[C@H]([C@@H]1C2)N3C (stereo partly drawn)	–	< 0.03 µg/mL	–	–	–	–	–
CSc1c(O)c2c(c(O)c1SC)[C@H](CO)N1C(C#N)[C@@H]3C[C@@H](C(=O)O)[C@H]([C@@H]1C2)N3C (stereo partly drawn)	47%	0.09 µg/mL (≈ 0.199 µM)	0.86	1.09	–	–	T/C (Homo sapiens [8]): 0.067; T/C (CCRF S-180): 0.4; ILS at 3.13 mg/kg [9]: 92%; T/C (Homo sapiens [10]): 0
CCSC1=C(SCC)C(=O)C2=C(C[C@H]3[C@H]4[C@H](C(=O)O)C[C@@H](C5OC[C@@H]2N53)N4C)C1=O (stereo partly drawn)	64%	0.08 µg/mL (≈ 0.178 µM)	0.93	1.33	–	–	ILS at 3.13 mg/kg [9]: 82%
CSc1c(O)c2c(c(O)c1SC)[C@@H]1COC3[C@@H]4C[C@@H](C(=O)O)[C@H]([C@H](C2)N31)N4C (stereo partly drawn)	–	0.13 µg/mL (≈ 0.306 µM)	0.57	1.51	65%	59%	–
CCSc1c(O)c2c(c(O)c1OC)[C@H](CO)N1C(C#N)[C@@H]3C[C@@H](C(=O)O)[C@H]([C@@H]1C2)N3C (stereo partly drawn)	–	1.18 µg/mL (≈ 2.62 µM)	0.79	0.65	28%	58%	–
COC1=C(SC(C)C)C(=O)C2=C(C1=O)[C@@H]1COC3[C@@H]4C[C@@H](C(=O)O)[C@H]([C@H](C2)N31)N4C (stereo partly drawn)	31%	0.79 µg/mL (≈ 1.82 µM)	1	1.29	–	81%	–
COC1=C(SC(C)C)C(=O)C2=C(C[C@H]3[C@H]4[C@H](C(=O)O)C[C@@H](C(C#N)N3[C@H]2CO)N4C)C1=O (stereo partly drawn)	–	0.56 µg/mL (≈ 1.21 µM)	1	–	17%	–	ILS at 12.5 mg/kg [11]: 75%
CCCSC1=C(SCCC)C(=O)C2=C(C[C@H]3[C@H]4[C@H](C(=O)O)C[C@@H](C(C#N)N3[C@H]2CO)N4C)C1=O (stereo partly drawn)	–	0.05 µg/mL (≈ 0.0989 µM)	0.48	1.17	–	42%	ILS at 25 mg/kg [12]: 56%
